Hits are enriched below; roughly 2.7% of the tested compounds scored in any of these assays.
PAFAH2 inh: inhibitors of human PAFAH2; recombinant PAFAH2, FP-rhodamine activity probe, fluorescence polarization; inhibition, % at 3.39 µM; actives 0.99% (n = 340,000); AID 492956;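 active = inhibition above the mean over all tested compounds plus 3 SD, cut at about 30% in these data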;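 also: inhibitors block probe labeling of enzyme so polarization drops; 0% = enzyme with DMSO and 100% = wells lacking PAFAH2 protein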
PAFAH1B3 inh: inhibitors of human PAFAH1B3; AID 492972; Q15102; actives 0.28% (n = 340,000); inhibition, % at 3.39 µM; recombinant PAFAH1B3, FP-rhodamine probe, fluorescence polarization;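 active = inhibition above the screen-wide average of all tested compounds plus 3 SD, cut at about 25% in these data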;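 also: 0% = enzyme with DMSO only and 100% = wells lacking PAFAH1B3 protein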
Target sequence (Q15102 whole entry, looked up): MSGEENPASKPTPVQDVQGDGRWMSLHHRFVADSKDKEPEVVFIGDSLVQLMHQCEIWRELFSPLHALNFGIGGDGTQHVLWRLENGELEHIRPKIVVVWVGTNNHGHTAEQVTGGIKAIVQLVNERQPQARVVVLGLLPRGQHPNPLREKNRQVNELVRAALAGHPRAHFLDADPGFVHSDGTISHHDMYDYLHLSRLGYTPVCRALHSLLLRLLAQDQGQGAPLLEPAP
RBBP9 inhibitor: human RBBP9 hydrolase inhibition; O75884; recombinant RBBP9, FP-Rh probe fluorescence polarization; inhibition, % at 7.94 µM; actives 0.2% (n = 220,000); AID 1515;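 active = inhibition above the campaign mean of all tested compounds plus 3 SD, cut at about 14% in these data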;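 also: plate controls were DMSO wells with RBBP9 for no effect and wells lacking RBBP9 protein for full effect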
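Assay system: recombinant human RBBP9; Reagent: Serine-hydrolase probe FP-Rh, 375 nM pre-mixing; Doses: 7.94 µM single dose, 0.794% DMSO; Incubation: 30 min then 45 min, 25 °C; Detection: fluorescence polarization (mP), excitation 525 nm, emission 598 nm; Evaluation: percent inhibition from mP, scaled between DMSO and no-protein wells.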
pPAFAH FP inh: inhibitors of human plasma PAF acetylhydrolase (pPAFAH); actives 1.5% (n = 330,000); recombinant pPAFAH, FP-rhodamine probe fluorescence polarization; inhibition, % at 3.39 µM;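 active = inhibition above the mean inhibition across the screen plus 3 SD, cut at about 25% in these data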;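 also: inhibitors block binding of the rhodamine activity-based probe so polarization drops; 0% = enzyme with DMSO and 100% = wells lacking pPAFAH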
PAFAH1B2 FP inh: PAFAH1B2 (human) inhibition. actives 1.2% (n = 340,000). inhibition, % at 3.39 µM. recombinant PAFAH1B2, FP-rhodamine activity probe, fluorescence polarization. P68402;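 active = inhibition above the mean of all tested compounds plus 3 SD, cut at about 24% in these data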;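 also: 0% = enzyme with DMSO and 100% = wells lacking PAFAH1B2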
Target sequence (P68402 whole entry, looked up): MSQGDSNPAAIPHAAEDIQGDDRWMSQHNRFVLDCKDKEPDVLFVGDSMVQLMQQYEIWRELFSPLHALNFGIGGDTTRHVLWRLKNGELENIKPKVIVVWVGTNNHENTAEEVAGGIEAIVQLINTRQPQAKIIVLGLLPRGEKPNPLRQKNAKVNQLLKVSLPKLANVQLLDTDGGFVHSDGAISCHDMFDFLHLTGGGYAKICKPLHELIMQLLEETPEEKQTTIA
Starred values were filed as active, the others as inactive; nt = no result given.

SMILES	PAFAH2 inh	PAFAH1B3 inh	RBBP9 inhibitor	pPAFAH FP inh	PAFAH1B2 FP inh
Cc1cc(C)nc(SCC(=O)NC(=O)c2ccccc2O)n1	-18	5	nt	-6	-4
Cn1c(=O)c2c(nc(N3CCOCC3)n2CC(=O)C23CC4CC(CC(C4)C2)C3)n(C)c1=O	-5	11	-4	3	27*
O=C(O)COc1ccccc1/C=C1\SC(=S)N(NC(=O)c2ccccc2O)C1=O	26	-13	nt	10	-1
CC(=O)Nn1cnc2c(c1=O)C1(CCCC1)Cc1ccccc1-2	-1	16	-2	7	25*
Cc1ccc(S(=O)(=O)N(C)Cc2ccc(C(=O)N/N=C/c3ccc(OC(F)F)cc3)cc2)cc1	-6	3	-3	2	0
CC(C(=O)NC1C=CS(=O)(=O)C1)N1C(=O)/C(=C/c2ccc(Cl)cc2)SC1=S (stereo unspecified)	14	12	nt	4	2
CN1N=C(C(=O)N=c2sc3ccccc3n2C)CCC1=O	-5	7	nt	nt	-1
CC(C)Oc1ccc(S(=O)(=O)N2CCOCC2)cc1NC(=O)CN1C(=O)c2ccccc2C1=O	0	2	nt	nt	-2
Cc1ccc(S(=O)(=O)N2CCCCC2)cc1C(=O)OCC(=O)N1c2ccccc2NC(=O)C1(C)C	8	6	nt	7	34*
COC(=O)c1ccc(NC(=O)CSc2nnc(C(C)NC(=O)c3ccccc3Cl)n2C)cc1 (stereo unspecified)	0	5	-1	-4	5
COc1ccc2cc(C(C)C(=O)N3CCC(C)CC3)ccc2c1 (stereo unspecified)	12	-5	nt	8	4
CCCCn1c(CCC(=O)O)ccc1-c1cccs1	4	-2	-4	28*	10
COc1cc(OC)c(NC(=O)Nc2ccc(OC)c(OC)c2)cc1Cl	-11	-1	4	1	2
CCn1cc(C(=O)OCC(=O)N(C)Cc2ccccc2)c(=O)c2ccc(C)nc21	4	3	-2	-1	1
O=C1C=C(Nc2ccccc2)C(=O)c2ccccc21	-1	4	3	3	3
COc1ccccc1CNC(=O)c1cccc(S(=O)(=O)N(C)c2ccccc2)c1	6	2	nt	-3	1
CCCNC(=O)c1cccc(S(=O)(=O)N2CC3(C)CC2CC(C)(C)C3)c1 (stereo unspecified)	1	0	nt	-1	26*
C/C(CC(=O)Nc1ccc(N(C)C)cc1)=N\NC(=O)c1ccc(C(C)(C)C)cc1	37*	10	nt	5	9
Nc1c(C(=O)Nc2ccccc2F)sc2nc(-c3ccco3)ccc12	24	3	6	31*	-3
O=C1NC2(CCCCCC2)N=C1c1ccc(Br)cc1	1	2	3	8	3
O=C(COc1ccc(S(=O)(=O)NC2CCCCC2)cc1)NCCC1=CCCCC1	7	-2	-4	28*	2
COc1ccc(S(=O)(=O)N2CCc3ccccc32)cc1C(=O)Nc1ccc(NC(C)=O)cc1	-6	4	nt	7	8
O=C(CCCN1C(=O)/C(=C/c2cccs2)SC1=S)Nc1cc([N+](=O)[O-])ccc1O	27	6	nt	30*	4
O=C(CSc1ccc(Cl)cc1)OCc1nnc(-c2ccccc2)o1	11	9	0	26*	96*
O=C(N/N=C/c1cc(Cl)cc([N+](=O)[O-])c1O)NC12CC3CC(CC(C3)C1)C2	53*	22	-1	10	59*
SMILES	PAFAH2 inh	PAFAH1B3 inh	RBBP9 inhibitor	pPAFAH FP inh	PAFAH1B2 FP inh
O=C(CCN1C(=O)[C@@H]2Cc3ccccc3CN2C1=O)N[C@H](Cc1ccccc1)C(=O)O	4	0	nt	2	6
CC1CCN(S(=O)(=O)c2cccc(C(=O)NCc3ccco3)c2)CC1	6	3	2	3	25*
Cc1cc(C)n(-c2ccc(C(=O)OCC(=O)Nc3ccccc3[N+](=O)[O-])cc2)n1	11	2	2	17	2
O=c1oc(-c2ccccc2[N+](=O)[O-])nc2ccccc12	45*	3	-4	0	-2
COc1ccc(NC(=O)COC(=O)Cc2ccc(Br)cc2)cc1	-1	17	-2	29*	4
COC(=O)c1cc(NC(=O)Cc2cccs2)cc(C(=O)OC)c1	9	11	nt	26*	5
O=S1(=O)[C@H]2C[C@@H]3C=C[C@@]2(CN1Cc1cccc(F)c1)O3	-7	-2	nt	-1	-2
C=CCn1c(=S)[nH]c2cc(C(=O)N3CCN(c4ccccc4OC)CC3)ccc2c1=O	2	5	nt	4	0
Cc1ccc(S(=O)(=O)/N=C2/C=C(Sc3ncn[nH]3)C(=O)c3ccccc32)cc1	75*	48*	1	9	51*
O=C(CCC(=O)NNC(=O)COc1ccc(Br)cc1Br)NCc1ccccc1	nt	nt	-5	27*	nt
COc1ccc(OC)c(C2C3=C(CC(C)(C)CC3=O)Nc3nnnn32)c1 (stereo unspecified)	-1	10	11	29*	-2
Cn1cccc1CC(=O)N/N=C\c1c2ccccc2cc2ccccc12	17	1	8	27*	5
CC(C)(C)NC(=O)NC(=O)COC(=O)COc1ccc2c(c1)CCC2	-1	0	-6	14	2
COc1cccc2c(=O)c3c([nH]c12)OC(C)(C)C3	-2	7	nt	7	9
COc1ccccc1CNC(=O)N1CCN(S(=O)(=O)c2ccc(Cl)cc2)CC1	-11	4	nt	5	30*
Cc1ccc(S(=O)(=O)N2C(=O)CCC2C(=O)O/N=C(\N)c2ccc([N+](=O)[O-])cc2)cc1 (stereo unspecified)	2	-8	nt	4	-7
O=S(=O)(O)c1cc2oc(-c3ccccc3)nc2c2ccccc12	7	5	nt	5	-2
COc1ccc(C(=O)OCC(=O)Nc2ccc(F)c(F)c2)cc1OC	82*	3	-15	30*	-2
O=C(COC(=O)CSc1ccc2ccccc2c1Br)NC1CC1	1	0	-1	8	4
